Data taken from ChEMBL document CHEMBL5223087, “First-in-Class Cyclic Temporin L Analogue: Design, Synthesis, and Antimicrobial Assessment” (J Med Chem, 2021).
Values after ≈ are worked out from the molar mass of the structure shown. Active and inactive are the calls of the source. The calls are words filed in the database; no cut-off is given here. Bridge positions count the residues as written; N and C are the ends. Square brackets hold non-standard residues; d marks the D form. Peptide text beside a SMILES is read from it.

Tests used:
Serum = experiment: Proteolytic stability in human serum incubated for 0.25 to 12 hrs by RP-UHPLC analysis; format: ADME, cell-free; conditions: time 0.25-12 hrs
Pseudomonas aeruginosa = experiment: Antimicrobial activity against Pseudomonas aeruginosa ATCC 27853 assessed as reduction in bacterial growth incubated for 16 to 18 hrs by microdilution susceptibility test; format: functional; conditions: time 16-18 hrs
How it was run: (§1)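 Broth microdilution in Mueller–Hinton broth. Mid-log bacteria at 1 × 10⁶ CFU/mL final, peptide twofold serial dilutions 100 to 0.78 μM final. Incubated 16–18 h at 37 °C. MIC taken as the lowest concentration giving total (100%) growth inhibition.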

[1] = Induction of DOPG/CL (58:42) large unilamellar vesicles membrane fluidity at 5 uM (reference value: -0.32)
How it was run: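 LUVs of DOPG/CL 58/42 prepared by extrusion (0.1 μm), Laurdan 1 μM incorporated, hydrated in PBS pH 7.4; lipid 100 μM final. Peptide added at 5 or 30 μM; spectra recorded after 10 min at 25 °C. Fluidity expressed as GP = (I440 − I490)/(I440 + I490).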

[2] = Induction of membrane leakage in DOPE/DOPG/CL (63:23:12) large unilamellar vesicles at 5 to 50 uM incubated for 10 mins; conditions: dose 5-50 µM
How it was run: (§2)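 Free probe removed by Sephadex G-50 gel filtration. Peptide added at 5–50 μM. ANTS dequenching followed 10 min (excitation 385 nm, emission 512 nm). Leakage normalised to Triton X-100 maximum.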

[3] = Induction of DOPG/CL (58:42) large unilamellar vesicles membrane fluidity at 5 uM (reference value: -0.32)
Staphylococcus aureus [4] = experiment: Antimicrobial activity against MRSA-resistant Staphylococcus aureus ATCC 43300 assessed as reduction in colony formation at 12.5 uM incubated for 24 hrs by time kill assay; format: functional, organism-based
[5] = Membrano-lytic effect in bacterial inner membrane mimic DOPE/DOPG/CL (63:23:12) large unilamellar vesicles at 5 to 50 uM by varian cary eclipse fluorescence spectrometry analysis; format: cell membranes; conditions: dose 5-50 µM
[6] = Membrano-lytic effect in bacterial inner membrane mimic DOPE/DOPG/CL (63:23:12) large unilamellar vesicles at 10 uM by varian cary eclipse fluorescence spectrometry analysis; format: cell membranes
Staphylococcus aureus [7] = experiment: Antimicrobial activity against MRSA-resistant Staphylococcus aureus ATCC 43300 assessed as reduction in colony formation at 12.5 uM incubated for 30 min by time kill assay; format: functional, organism-based
[8] = Induction of membrane leakage in DOPG/CL (58:42) large unilamellar vesicles at 5 to 50 uM incubated for 10 mins; conditions: dose 5-50 µM; how it was run: as §2
HaCaT [9] = experiment: Cytotoxicity against human HaCaT cells assessed as reduction in cell viability at 3.125 to 100 uM measured after 2 to 24 hrs by MTT assay; format: toxicity, cell-based; conditions: dose lower 3.125 µM, time lower 2 hrs, dose upper 100 µM, time upper 24 hrs
How it was run: (§3)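 HaCaT keratinocytes seeded at 4 × 10⁴/well in DMEM with 4 mM glutamine and 2% FBS, no antibiotics, overnight at 37 °C, 5% CO2. Medium replaced with peptide-containing DMEMg for 2 or 24 h. MTT 0.5 mg/mL in Hank's buffer 4 h, formazan dissolved in acidified isopropanol, A570. Viability as % of untreated cells; mean of three independent experiments ± SEM.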

[10] = Disaggregation property of compound in LPS at 20 uM after 1 hr by Tht fluorescence based assay; format: physicochemical
How it was run: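 Peptide 20 μM incubated 1 h with LPS 1 mg/mL and ThT 25 μM. Aggregation read as ThT emission at 482 nm, excitation 450 nm. ThT alone and peptide alone served as controls.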

[11] = Membrano-lytic effect in bacterial inner membrane mimic DOPG/CL (58:42) large unilamellar vesicles at 30 uM by varian cary eclipse fluorescence spectrometry analysis; format: cell membranes
HaCaT [12] = experiment: Cytotoxicity against human HaCaT cells assessed as reduction in cell viability at 50 uM measured after 24 hrs by MTT assay; format: toxicity, cell-based; how it was run: as §3
HaCaT [13] = experiment: Cytotoxicity against human HaCaT cells assessed as reduction in cell viability at 50 uM measured after 2 hrs by MTT assay; format: toxicity, cell-based; how it was run: as §3
HaCaT [14] = experiment: Cytotoxicity against human HaCaT cells assessed as reduction in cell viability at 25 uM measured after 2 hrs by MTT assay; format: toxicity, cell-based; how it was run: as §3
[15] = Membrano-lytic effect in bacterial inner membrane mimic DOPG/CL (58:42) large unilamellar vesicles at 50 uM by varian cary eclipse fluorescence spectrometry analysis; format: cell membranes
Escherichia coli = experiment: Antimicrobial activity against Escherichia coli ATCC 25922 assessed as reduction in bacterial growth incubated for 16 to 18 hrs by microdilution susceptibility test; format: functional; conditions: time 16-18 hrs; how it was run: as §1

Row | SMILES | Stability (Serum) | MIC (Pseudomonas aeruginosa) | Activity [1] | Activity [2] | Activity [3] | Activity (Staphylococcus aureus [4]) | Activity [5] | Activity [6] | Activity (Staphylococcus aureus [7]) | Activity [8] | Activity (HaCaT [9]) | Activity [10] | Activity [11] | Activity (HaCaT [12]) | Activity (HaCaT [13]) | Activity (HaCaT [14]) | Activity [15] | MIC (Escherichia coli)
1 | CC[C@H](C)[C@H](NC(=O)[C@H](CCCNC(=N)N)NC(=O)[C@@H]1CCC(=O)NCCCC[C@H](NC(=O)[C@H](Cc2ccccc2)NC(=O)[C@H](Cc2c[nH]c3ccccc23)NC(=O)[C@@H]2CCCN2C(=O)[C@@H](NC(=O)[C@@H](N)Cc2ccccc2)C(C)C)C(=O)N[C@@H](CCCCN)C(=O)N[C@@H](Cc2ccccc2)C(=O)N[C@H](CC(C)C)C(=O)N1)C(=O)N[C@@H](CC(C)C)C(N)=O (H-FVPWFKKF[dL]ERIL-NH2; lactam 6-10) | Stable | 100 µM (≈ 170 µg/mL) | -0.23 | Active | -0.23 | Active | Active | Active | Active | Active | Toxic | Not Active | Active |  |  |  |  | 
2 | CC[C@H](C)[C@H](NC(=O)[C@H](CCCNC(=N)N)NC(=O)[C@@H]1CCCCn2cc(nn2)C[C@H](NC(=O)[C@H](Cc2ccccc2)NC(=O)[C@H](Cc2c[nH]c3ccccc23)NC(=O)[C@@H]2CCCN2C(=O)[C@@H](NC(=O)[C@@H](N)Cc2ccccc2)C(C)C)C(=O)N[C@@H](CCCCN)C(=O)N[C@@H](Cc2ccccc2)C(=O)N[C@@H](CC(C)C)C(=O)N1)C(=O)N[C@@H](CC(C)C)C(N)=O |  | > 100 µM |  |  |  |  | Active | Active |  |  |  | Active |  | < 20% | < 40% | 60% | Active | > 100 µM
3 | CC[C@H](C)[C@H](NC(=O)[C@H](CCCNC(=N)N)NC(=O)[C@@H]1CCCCNC(=O)CC[C@H](NC(=O)[C@H](Cc2ccccc2)NC(=O)[C@H](Cc2c[nH]c3ccccc23)NC(=O)[C@@H]2CCCN2C(=O)[C@@H](NC(=O)[C@@H](N)Cc2ccccc2)C(C)C)C(=O)N[C@@H](CCCCN)C(=O)N[C@@H](Cc2ccccc2)C(=O)N[C@H](CC(C)C)C(=O)N1)C(=O)N[C@@H](CC(C)C)C(N)=O (H-FVPWFEKF[dL]KRIL-NH2; lactam 6-10) |  | > 100 µM |  |  |  |  |  |  |  |  |  |  |  | < 20% | < 40% | 60% |  | 25 µM (≈ 42.6 µg/mL)
